According to ChEMBL document CHEMBL3414516, “Novel pyridyl substituted 4,5-dihydro-[1,2,4]triazolo[4,3-a]quinolines as potent and selective aldosterone synthase inhibitors with improved in vitro metabolic stability” (J Med Chem, 2015):

Target: T1, Cytochrome P450 11B2, mitochondrial (Homo sapiens, UniProt P19099)
T1 sequence (P19099 whole entry): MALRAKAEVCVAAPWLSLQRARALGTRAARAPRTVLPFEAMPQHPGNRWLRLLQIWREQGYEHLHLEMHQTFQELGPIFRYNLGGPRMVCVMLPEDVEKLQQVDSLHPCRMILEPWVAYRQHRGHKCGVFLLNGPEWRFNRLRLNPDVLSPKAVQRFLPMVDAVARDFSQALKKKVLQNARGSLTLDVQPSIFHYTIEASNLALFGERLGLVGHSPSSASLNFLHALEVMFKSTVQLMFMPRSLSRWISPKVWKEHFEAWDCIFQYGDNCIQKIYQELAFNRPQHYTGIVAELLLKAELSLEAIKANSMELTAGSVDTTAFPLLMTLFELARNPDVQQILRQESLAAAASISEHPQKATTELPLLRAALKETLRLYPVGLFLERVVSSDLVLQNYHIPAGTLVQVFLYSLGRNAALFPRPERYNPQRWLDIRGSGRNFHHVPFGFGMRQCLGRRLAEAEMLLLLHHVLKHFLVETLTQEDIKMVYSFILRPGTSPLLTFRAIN
Assay: Inhibition of human CYP11B2 expressed in V79 MZh cells using [14C]-deoxycorticosterone substrate incubated for 6 hrs by HPTLC method
Type: cell-based, V79MZh
Conditions: not given
Outline: (§1)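 V79 MZh cells expressing human CYP11B1 or CYP11B2 were incubated 6 h with [¹⁴C]-deoxycorticosterone and inhibitor at various concentrations. Steroids were extracted with ethyl acetate, separated by HPTLC and quantified by phosphoimager.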

| IC50 [µM] | Structure (SMILES) |
| --- | --- |
| > 10 | Fc1cc2c(cc1-c1cccnc1)CCc1nnc(-c3ccccc3)n1-2 |
| 0.0425 | Cc1c(F)cncc1-c1cc(F)c2c(c1)CCc1nncn1-2 |
| > 10 | Fc1cc(-c2cccnc2)cc2c1-n1c(nnc1-c1ccncc1)CC2 |

Target: T2, Cytochrome P450 11B1, mitochondrial (Homo sapiens, UniProt P15538)
T2 sequence (P15538 whole entry): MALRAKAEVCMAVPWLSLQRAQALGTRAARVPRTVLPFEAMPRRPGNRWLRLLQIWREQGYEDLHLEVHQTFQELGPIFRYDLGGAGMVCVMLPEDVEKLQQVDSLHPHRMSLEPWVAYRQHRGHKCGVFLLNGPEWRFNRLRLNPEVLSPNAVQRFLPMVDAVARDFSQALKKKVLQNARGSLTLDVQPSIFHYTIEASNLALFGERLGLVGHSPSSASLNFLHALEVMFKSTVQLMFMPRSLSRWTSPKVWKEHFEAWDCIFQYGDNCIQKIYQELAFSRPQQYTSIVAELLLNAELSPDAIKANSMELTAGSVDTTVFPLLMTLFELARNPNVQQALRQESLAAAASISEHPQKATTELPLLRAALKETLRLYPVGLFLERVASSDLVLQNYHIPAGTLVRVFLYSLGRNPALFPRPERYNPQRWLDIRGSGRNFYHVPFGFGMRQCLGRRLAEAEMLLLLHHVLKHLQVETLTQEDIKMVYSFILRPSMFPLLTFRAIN
Assay: Inhibition of human CYP11B1 expressed in V79 MZh cells using [14C]-deoxycorticosterone substrate incubated for 6 hrs by HPTLC method
Type: cell-based, V79MZh
Conditions: not given
Outline: as §1

| IC50 [µM] | Structure (SMILES) |
| --- | --- |
| > 10 | Fc1cc2c(cc1-c1cccnc1)CCc1nnc(-c3ccccc3)n1-2 |
| 5.7 | Cc1c(F)cncc1-c1cc(F)c2c(c1)CCc1nncn1-2 |
| > 10 | Fc1cc(-c2cccnc2)cc2c1-n1c(nnc1-c1ccncc1)CC2 |

Species: Homo sapiens
Assay: Selectivity index, ratio of IC50 for human CYP11B1 to IC50 human CYP11B2
Conditions: not given

| Ratio IC50 | Structure (SMILES) |
| --- | --- |
| 138 | Cc1nnc2n1-c1c(F)cc(-c3cncc(C(C)O)c3)cc1CC2 (centres undefined) |
| 94 | Fc1cc(-c2cccnc2)cc2c1-n1cnnc1CC2 |
| 32 | Fc1cc2c(cc1-c1cccnc1)CCc1nncn1-2 |
| 60 | Cc1nnc2n1-c1c(F)cc(-c3cncc(-c4ccccc4)c3)cc1CC2 |
| 63 | Cc1nnc2n1-c1c(F)cc(-c3cncc(C(F)(F)F)c3)cc1CC2 |
| 78 | CC(=O)c1cncc(-c2cc(F)c3c(c2)CCc2nnc(C)n2-3)c1 |
| 96 | Cc1nnc2n1-c1cc(F)c(-c3cccnc3)cc1CC2 |
| 272 | Cc1nnc2n1-c1c(F)cc(-c3cccnc3)cc1CC2 |
| 89 | COc1cncc(-c2cc(F)c3c(c2)CCc2nnc(C)n2-3)c1 |
| 134 | Cc1c(F)cncc1-c1cc(F)c2c(c1)CCc1nncn1-2 |
| 49 | Cc1nnc2n1-c1c(F)cc(-c3cncc4ccccc34)cc1CC2 |

Test system: not listed separately
Assay: Half life in human hepatic microsomes at 1 uM in presence of NADPH system by LC-MS/MS method
Type: ADME, Microsome
Conditions: liver microsomes
Outline: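 Pooled mixed-gender human liver microsomes at 0.5 mg/mL final protein in potassium phosphate–MgCl₂ buffer (100 mM, pH 7.4). Compound at 1 μM final with NADPH system, 37 °C. Samples at 2, 5, 15, 30 and 45 min, quenched with acetonitrile, vortexed, centrifuged, and supernatant analysed by LC–MS/MS.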

| half-life at 1 µM [h] | Structure (SMILES) |
| --- | --- |
| > 2 | Cc1nnc2n1-c1c(F)cc(-c3cccnc3)cc1CC2 |

Target: T3, Aromatase (Homo sapiens, UniProt P11511)
T3 sequence (P11511 whole entry): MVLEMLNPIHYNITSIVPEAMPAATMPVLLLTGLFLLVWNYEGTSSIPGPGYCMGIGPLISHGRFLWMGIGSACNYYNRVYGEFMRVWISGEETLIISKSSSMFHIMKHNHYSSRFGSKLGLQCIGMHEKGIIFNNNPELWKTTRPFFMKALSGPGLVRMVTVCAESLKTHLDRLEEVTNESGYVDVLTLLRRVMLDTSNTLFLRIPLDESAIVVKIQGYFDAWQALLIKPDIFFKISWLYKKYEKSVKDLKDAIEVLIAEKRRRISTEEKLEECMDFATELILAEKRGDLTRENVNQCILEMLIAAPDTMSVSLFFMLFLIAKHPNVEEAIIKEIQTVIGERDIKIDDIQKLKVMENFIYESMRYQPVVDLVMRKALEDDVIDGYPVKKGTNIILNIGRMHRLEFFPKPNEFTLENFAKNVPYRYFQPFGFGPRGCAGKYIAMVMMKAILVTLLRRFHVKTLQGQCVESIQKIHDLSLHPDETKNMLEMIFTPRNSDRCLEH
Assay: Inhibition of CYP19 in human placental microsomes using [1beta-3H]androstenedione substrate
Parameters: species or system Placenta
Conditions: not given

| IC50 [µM] | Structure (SMILES) |
| --- | --- |
| > 10 | Cc1nnc2n1-c1c(F)cc(-c3cncc(C(C)O)c3)cc1CC2 (centres undefined) |
| > 10 | Fc1cc(-c2cccnc2)cc2c1-n1cnnc1CC2 |
| > 10 | Fc1cc2c(cc1-c1cccnc1)CCc1nncn1-2 |
| > 10 | Cc1nnc2n1-c1c(F)cc(-c3cncc(-c4ccccc4)c3)cc1CC2 |
| > 10 | Cc1nnc2n1-c1c(F)cc(-c3cncc(C(F)(F)F)c3)cc1CC2 |
| > 10 | CC(=O)c1cncc(-c2cc(F)c3c(c2)CCc2nnc(C)n2-3)c1 |
| > 10 | Cc1nnc2n1-c1cc(F)c(-c3cccnc3)cc1CC2 |
| > 10 | Cc1nnc2n1-c1c(F)cc(-c3cccnc3)cc1CC2 |
| > 10 | Fc1cc2c(cc1-c1cccnc1)CCc1nnc(-c3ccccc3)n1-2 |
| > 10 | COc1cncc(-c2cc(F)c3c(c2)CCc2nnc(C)n2-3)c1 |
| > 10 | Cc1c(F)cncc1-c1cc(F)c2c(c1)CCc1nncn1-2 |
| > 10 | Cc1nnc2n1-c1c(F)cc(-c3cncc4ccccc34)cc1CC2 |
| > 10 | Fc1cc(-c2cccnc2)cc2c1-n1c(nnc1-c1ccncc1)CC2 |

Target: T4, Steroid 17-alpha-hydroxylase/17,20 lyase (Homo sapiens, UniProt P05093)
T4 sequence (P05093 whole entry): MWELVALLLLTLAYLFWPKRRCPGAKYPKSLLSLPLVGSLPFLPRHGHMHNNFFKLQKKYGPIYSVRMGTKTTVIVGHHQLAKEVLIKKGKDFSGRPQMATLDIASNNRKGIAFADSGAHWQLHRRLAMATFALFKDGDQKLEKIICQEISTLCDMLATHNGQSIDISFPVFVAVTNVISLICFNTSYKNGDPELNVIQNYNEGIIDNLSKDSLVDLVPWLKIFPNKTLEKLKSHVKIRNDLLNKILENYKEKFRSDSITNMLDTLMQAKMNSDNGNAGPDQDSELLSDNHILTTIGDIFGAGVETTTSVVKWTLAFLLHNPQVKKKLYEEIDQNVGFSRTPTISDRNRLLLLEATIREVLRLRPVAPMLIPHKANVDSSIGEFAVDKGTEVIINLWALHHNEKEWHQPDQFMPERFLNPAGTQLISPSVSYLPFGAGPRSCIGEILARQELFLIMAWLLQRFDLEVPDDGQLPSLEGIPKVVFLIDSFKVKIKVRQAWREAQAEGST
Assay: Inhibition of human CYP17 expressed in Escherichia coli coexpressing human CYP17 and NADPH-P450 reductase
Conditions: not given

| IC50 [µM] | Structure (SMILES) |
| --- | --- |
| > 10 | Cc1nnc2n1-c1c(F)cc(-c3cncc(C(C)O)c3)cc1CC2 (centres undefined) |
| > 10 | Fc1cc(-c2cccnc2)cc2c1-n1cnnc1CC2 |
| > 10 | Fc1cc2c(cc1-c1cccnc1)CCc1nncn1-2 |
| > 10 | Cc1nnc2n1-c1c(F)cc(-c3cncc(-c4ccccc4)c3)cc1CC2 |
| > 10 | Cc1nnc2n1-c1c(F)cc(-c3cncc(C(F)(F)F)c3)cc1CC2 |
| > 10 | CC(=O)c1cncc(-c2cc(F)c3c(c2)CCc2nnc(C)n2-3)c1 |
| > 10 | Cc1nnc2n1-c1cc(F)c(-c3cccnc3)cc1CC2 |
| > 10 | Cc1nnc2n1-c1c(F)cc(-c3cccnc3)cc1CC2 |
| > 10 | Fc1cc2c(cc1-c1cccnc1)CCc1nnc(-c3ccccc3)n1-2 |
| > 10 | COc1cncc(-c2cc(F)c3c(c2)CCc2nnc(C)n2-3)c1 |
| > 10 | Cc1c(F)cncc1-c1cc(F)c2c(c1)CCc1nncn1-2 |
| > 10 | Cc1nnc2n1-c1c(F)cc(-c3cncc4ccccc34)cc1CC2 |
| > 10 | Fc1cc(-c2cccnc2)cc2c1-n1c(nnc1-c1ccncc1)CC2 |
